In BindingDB's records for doi:10.1016/j.bmc.2022.116974 (University of Maryland, 2022) one finds EC50 data, which are given here for 3 molecules.

Chain of Galectin-3 (P17931 whole entry): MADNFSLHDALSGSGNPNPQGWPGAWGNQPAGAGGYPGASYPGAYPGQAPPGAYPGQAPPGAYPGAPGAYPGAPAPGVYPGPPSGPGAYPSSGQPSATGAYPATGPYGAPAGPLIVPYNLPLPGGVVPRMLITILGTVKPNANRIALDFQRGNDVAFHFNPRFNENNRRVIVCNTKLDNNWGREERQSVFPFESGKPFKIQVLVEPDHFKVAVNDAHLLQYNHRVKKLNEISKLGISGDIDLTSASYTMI

This assay concerns the target Galectin-3 (Homo sapiens, UniProt P17931). Description: Binding affinity to human galectin 3 by surface plasma resonance analysis. An outline of the steps: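 Recombinant human Gal-3 amine-coupled to a CM5 chip (about 1000 RU) with an ethanolamine reference channel. Analytes were serially diluted in 0.01 M HEPES pH 7.4, 0.15 M NaCl and 0.005% P20, then run at 25 °C and 30 μL/min with 120 s association and 300 s dissociation, followed by 3 M MgCl2 regeneration. EC50 was taken from the fitted binding curve.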
What is called EC50 is the midpoint of the concentration-response curve. As for `CC(=O)N[C@H]1[C@@H](OCCOCCOCCN=[N+]=[N-])O[C@H](CO)[C@H](O)[C@@H]1O`, the EC50 is more than 1000 µM.

With `CC(=O)N[C@H]1[C@@H](OCCOCCOCCN=[N+]=[N-])O[C@H](CO)[C@H](O)[C@@H]1O[C@@H]1O[C@H](CO)[C@H](O)[C@H](O)[C@H]1O`, the concentration giving a half-maximal response (EC50) was more than 1000 µM.

In the case of `[N-]=[N+]=NCCOCCOCCO[C@@H]1O[C@H](CO)[C@@H](O[C@@H]2O[C@H](CO)[C@H](O)[C@H](O)[C@H]2O)[C@H](O)[C@H]1O`, the EC50 was more than 1000 µM.
